The source made the active and inactive calls.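 Rule for the calls, unless noted: active = viability at or below 30% in both replicate assays; inconclusive = viability at or below 30% in just one of the two assays; inactive = the rest.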

The nature of assay [1]: Her2 expression decrease, cell viability multiplex – SKBR3 breast tumor cells, AlphaScreen, ATP viability, primary screen (AID 461;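 active = Her2 level under about 52% in both replicate screens, with viability over 70% of control, limit read from the data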;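 for Her2 level: lower value means less Her2 protein in the cells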;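 for viability: percent of carrier control wells set as 100% viability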). To be noted: SKBR3 Her2 protein level, 18-24 h, measured here: SKBR3 viability, ATP luminescence, at 10 µM. (In Alpha technology, singlet oxygen from a donor bead excites a nearby acceptor bead.)
In assay [2] the target is Receptor tyrosine-protein kinase erbB-2 (Homo sapiens) (UniProt P04626). The description is as above. To be noted: 18-24 h, at 10 µM, stronger effect = lower value.
Sequence of Receptor tyrosine-protein kinase erbB-2 (Homo sapiens) (P04626 whole entry, looked up): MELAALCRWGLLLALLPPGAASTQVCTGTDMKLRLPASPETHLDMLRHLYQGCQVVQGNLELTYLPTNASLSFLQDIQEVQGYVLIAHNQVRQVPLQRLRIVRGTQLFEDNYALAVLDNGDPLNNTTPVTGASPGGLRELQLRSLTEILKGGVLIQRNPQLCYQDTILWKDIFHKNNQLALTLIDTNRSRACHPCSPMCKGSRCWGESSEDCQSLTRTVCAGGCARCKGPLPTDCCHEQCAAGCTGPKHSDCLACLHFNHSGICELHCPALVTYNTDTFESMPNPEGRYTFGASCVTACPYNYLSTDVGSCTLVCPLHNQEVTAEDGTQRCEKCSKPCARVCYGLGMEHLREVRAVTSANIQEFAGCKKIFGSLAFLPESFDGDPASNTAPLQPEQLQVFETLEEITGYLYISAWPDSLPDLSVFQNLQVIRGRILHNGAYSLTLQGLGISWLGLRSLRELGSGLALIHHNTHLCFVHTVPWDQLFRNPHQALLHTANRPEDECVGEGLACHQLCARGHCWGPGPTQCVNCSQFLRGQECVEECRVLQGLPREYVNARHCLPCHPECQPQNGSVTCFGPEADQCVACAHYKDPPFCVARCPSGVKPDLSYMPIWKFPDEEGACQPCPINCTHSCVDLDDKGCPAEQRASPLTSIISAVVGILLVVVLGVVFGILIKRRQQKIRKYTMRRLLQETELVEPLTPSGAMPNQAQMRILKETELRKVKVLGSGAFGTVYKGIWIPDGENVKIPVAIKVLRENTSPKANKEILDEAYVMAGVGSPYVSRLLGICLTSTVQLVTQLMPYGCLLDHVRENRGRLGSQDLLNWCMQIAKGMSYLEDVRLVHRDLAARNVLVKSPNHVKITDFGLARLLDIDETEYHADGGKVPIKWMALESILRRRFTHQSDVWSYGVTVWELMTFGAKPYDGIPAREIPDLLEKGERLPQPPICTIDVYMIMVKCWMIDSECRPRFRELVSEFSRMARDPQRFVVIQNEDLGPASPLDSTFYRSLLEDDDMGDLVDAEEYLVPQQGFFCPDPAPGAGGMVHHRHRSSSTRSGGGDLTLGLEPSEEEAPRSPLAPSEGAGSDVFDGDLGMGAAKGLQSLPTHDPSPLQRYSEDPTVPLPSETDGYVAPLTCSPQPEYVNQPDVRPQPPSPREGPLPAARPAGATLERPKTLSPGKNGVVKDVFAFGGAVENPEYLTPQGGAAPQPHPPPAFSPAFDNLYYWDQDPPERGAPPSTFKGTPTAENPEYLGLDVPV
Assay [3] can be described thus: reduced viability of SK-BR-3 breast cancer cells – cell-based, 24 h, human, pilot screen (AID 572;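 active = viability at or below 10% of carrier control in both of two separate runs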;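 note: compound exposure lasted between 18 and 24 h rather than exactly 24 h; 100% = carrier-treated control wells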). To be noted: SK-BR-3 viability, CellTiter-Glo luminescence, at 10 µM, stronger effect = lower value. (In general: In ATP-based viability assays light output follows the ATP content of the culture.)
Assay [4] in a line: HUVEC growth inhibition – cell-based, human, primary screen (AID 575).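 Note: 100% = median of untreated cell wells with 0.1% DMSO on each plate.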 To be noted: HUVEC proliferation, CellTiter-Glo luminescence, 72 h; at 10 µM; stronger effect = lower value. In outline:
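System: primary human umbilical vein endothelial cells; Quantity: 1250 endothelial cells in each well; Buffer or medium: supplemented EBM, 2% fetal bovine serum; Doses: one dose, 10 µM final, 0.1% DMSO; Incubation: 72 h compound incubation; Technique: ATP-based CellTiter-Glo luminescent read; Evaluation: percent of median DMSO-control luminescence; Controls: vehicle and MePR control wells.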

Assay [5] can be described thus: H69AR cell proliferation blockers – human, duplicate replicates, primary screen (AID 580;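 active = viability at or under a set limit in both replicates, limit being median viability minus 3 SD, cut at about 48% in these data, passing the limit was not always enough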;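 note: 100% = mean luminescence of untreated wells and 0% = no signal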). To be noted: H69AR lung tumor cells viability, ATP luminescence, 72 h; at 10 µM; stronger effect = lower value.
Assay [6] is described as follows: MRP1 drug-resistance reversers in H69AR cells – cell-based, doxorubicin co-treatment, pilot screen (AID 601;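 active = viability loss from added drug above about 55%, and viability with drug at most 40%, in both replicates, limit read from the data, passing the limit was not always enough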). The following applies: CellTiter-Glo, 72 h, at 10 µM; for differential viability (reversal): stronger effect = higher value.
Assay [7] is described as follows: yeast transport mutant growth inhibition pilot in 384-well plates, post-Golgi transport modulator project (AID 636; in the data active = inhibition above about 31%). The following applies: absorbance 615 nm, about 18 h, stronger effect = higher value.
Assay [8] is described as follows: growth suppression of yeast trafficking mutant, preliminary HTS, modulators of trafficking downstream of Golgi apparatus project, 1536-format plate, OD 615 nm (AID 637; in the data active = inhibition above about 30%). The following applies: yeast transport mutant growth, absorbance 615 nm, 18 h; stronger effect = higher value.
[9] abbreviates: H69AR cells + 2 uM doxorubicin, measured here: viability with 2 uM doxorubicin, stronger effect = lower value.
Where [10] appears, read: H69AR cells, compound alone cytotoxicity.

By viability is commonly meant a read-out of living cells in per cent, often relative to untreated cells. In general, inhibition refers to the change of the read-out against control, counted positive when it falls. On to `CCOC(=O)N1CCN(C(=O)COc2ccc(S(=O)(=O)NC3CCCCC3)cc2C)CC1`, for which the viability in assay [1] is 112%; in assay [3], 112% (inactive); in assay [4] it was 80.9% (inactive); in assay [5], 98.9% (inactive); in assay [6] (setting [9]) it was 98.5%; in assay [6] (setting [10]) it was 98.9%. In addition, the Her2 level in assay [2] is 110% (inactive). For the same compound, in assay [6] (H69AR cells + 2 uM doxorubicin), the differential viability (reversal) was 0.31% (inactive). Moreover, the inhibition was -0.4% (inactive) in assay [7] and -1.31% (inactive) in assay [8].

Regarding `CCN(Cc1nc2ccccc2c(=O)[nH]1)Cc1cc(=O)oc2cc(C)c(C)cc12`, the viability in assay [1] is 107%; in assay [3] it was 107% (inactive); in assay [4], 63% (inactive); in assay [5], 62.9% (inactive); in assay [6] (setting [9]), 42%; in assay [6] (setting [10]), 62.9%. Further, the Her2 level in assay [2] is 102% (inactive). The differential viability (reversal) in assay [6] (H69AR cells + 2 uM doxorubicin) is 21% (inactive). The inhibition in assay [7] is -4.68% (inactive); in assay [8], -1.67% (inactive).

Turning to `CCc1nnc2c3cnn(-c4ccccc4)c3ncn12`, the viability in assay [1] is 93.5%; in assay [3], 93.5% (inactive); in assay [4], 102% (inactive); in assay [5], 110% (inactive); in assay [6] (setting [9]) it was 94.6%; in assay [6] (setting [10]) it was 110%. The Her2 level in assay [2] was 95% (inactive). Also, in assay [6] (H69AR cells + 2 uM doxorubicin), the differential viability (reversal) is 15.1% (inactive). Moreover, the inhibition in assay [7] was -3.92% (inactive); in assay [8], 2.38% (inactive).

As to `Cn1c(C(=O)N2CCN(C(=O)c3ccco3)CC2)cc2c(=O)n3ccccc3nc21`, the viability in assay [1] was 100%; in assay [3], 100% (inactive); in assay [4], 82.3% (inactive); in assay [5], 82.6% (inactive); in assay [6] (setting [9]), 83.4%; in assay [6] (setting [10]), 82.6%. Also, the Her2 level in assay [2] was 104% (inactive). Further, the differential viability (reversal) in assay [6] (H69AR cells + 2 uM doxorubicin) is -0.835% (inactive). Moreover, the inhibition in assay [7] is 0.26% (inactive); in assay [8] it was -0.98% (inactive).

Turning to `CCOc1ccc(NC(=O)CN(C)S(=O)(=O)c2cccs2)cc1`, the viability in assay [1] was 104%; in assay [3] it was 104% (inactive); in assay [4] it was 101% (inactive); in assay [5] it was 93.9% (inactive); in assay [6] (setting [9]) it was 87.8%; in assay [6] (setting [10]), 93.9%. In addition, the Her2 level in assay [2] was 100% (inactive). In addition, in assay [6] (H69AR cells + 2 uM doxorubicin), the differential viability (reversal) is 6.1% (inactive). Besides, the inhibition was -3.2% (inactive) in assay [7] and 1.45% (inactive) in assay [8].

On to `Cc1cc2c(cc1C)-c1nnnn1C(C)(C)C2`, for which the viability in assay [1] is 110%; in assay [3], 110% (inactive); in assay [4], 101% (inactive); in assay [5] it was 91.9% (inactive); in assay [6] (setting [9]) it was 87.1%; in assay [6] (setting [10]), 91.9%. The Her2 level in assay [2] is 97.5% (inactive). Moreover, the differential viability (reversal) in assay [6] (H69AR cells + 2 uM doxorubicin) was 4.78% (inactive). Besides, the inhibition in assay [7] is -9.07% (inactive); in assay [8], -5.24% (inactive).

Consider `Cc1ccc2[nH]c(=O)c(CN(Cc3ccc4c(c3)OCO4)Cc3nnnn3Cc3ccco3)cc2c1`, for which the viability in assay [1] is 102%; in assay [3], 102% (inactive); in assay [4] it was 106% (inactive); in assay [5] it was 88.9% (inactive); in assay [6] (setting [9]) it was 92.6%; in assay [6] (setting [10]), 88.9%. The Her2 level in assay [2] is 93% (inactive). Also, the differential viability (reversal) in assay [6] (H69AR cells + 2 uM doxorubicin) is -3.68% (inactive). The inhibition in assay [7] is -2.99% (inactive); in assay [8], -3.49% (inactive).

For `CCCCn1c(SCC(=O)Nc2cc(C)on2)nnc1-c1cccnc1`, the viability in assay [1] is 96.5%; in assay [3] it was 96.5% (inactive); in assay [4], 87.8% (inactive); in assay [5] it was 104% (inactive); in assay [6] (setting [9]), 106%; in assay [6] (setting [10]), 104%. Also, the Her2 level in assay [2] was 111% (inactive). In assay [6] (H69AR cells + 2 uM doxorubicin), the differential viability (reversal) is -2.12% (inactive). For the same compound, the inhibition in assay [7] was -0.67% (inactive); in assay [8] it was 11% (inactive).

As to `Cn1c(=O)c2c(nc(N3CCCCC3)n2CCSc2nc3ccccc3o2)n(C)c1=O`, the viability in assay [1] is 100%; in assay [3], 100% (inactive); in assay [4] it was 88.4% (inactive); in assay [5] it was 82.2% (inactive); in assay [6] (setting [9]) it was 80.4%; in assay [6] (setting [10]), 82.2%. The Her2 level in assay [2] is 105% (inactive). Besides, the differential viability (reversal) in assay [6] (H69AR cells + 2 uM doxorubicin) was 1.8% (inactive). Moreover, the inhibition was -0.67% (inactive) in assay [7] and -6.39% (inactive) in assay [8].

Turning to `Nc1nnc(SCC(=O)N2CCc3ccccc32)n1-c1ccccc1`, the viability was 102% in assay [1]; 102% (inactive) in assay [3]; 82% (inactive) in assay [4]; 101% (inactive) in assay [5]; 94.5% in assay [6] (setting [9]); 101% in assay [6] (setting [10]). In assay [2], the Her2 level was 80% (inactive). In addition, the differential viability (reversal) in assay [6] (H69AR cells + 2 uM doxorubicin) is 6.62% (inactive). Further, the inhibition was -4.8% (inactive) in assay [7] and 0.32% (inactive) in assay [8].

Take `C=CCSC1=C(C#N)C(c2ccccc2Cl)CC(=O)N1` (stereo not given): the viability was 72% in assay [1]; 72% (inactive) in assay [3]; 103% (inactive) in assay [4]; 96.5% (inactive) in assay [5]; 95.1% in assay [6] (setting [9]); 96.5% in assay [6] (setting [10]). Also, the Her2 level in assay [2] was 85.5% (inactive). Also, the differential viability (reversal) in assay [6] (H69AR cells + 2 uM doxorubicin) was 1.45% (inactive). Further, the inhibition in assay [7] was 0.27% (inactive); in assay [8], -2.26% (inactive).

As for `CC(C)CCNC(=O)C(c1cccs1)N(CC1CCCO1)C(=O)Cn1nnc2ccccc21` (stereo not given), the viability in assay [1] is 116%; in assay [3], 116% (inactive); in assay [4], 96.2% (inactive); in assay [5], 89.8% (inactive); in assay [6] (setting [9]), 85.5%; in assay [6] (setting [10]) it was 89.8%. Further, the Her2 level in assay [2] is 112% (inactive). In assay [6] (H69AR cells + 2 uM doxorubicin), the differential viability (reversal) is 4.32% (inactive). Besides, the inhibition in assay [7] is -5.71% (inactive); in assay [8], -6.33% (inactive).

Turning to `CNC(=O)c1ccc(N(Cc2ccccc2C)S(C)(=O)=O)cc1`, the viability in assay [1] was 98%; in assay [3], 98% (inactive); in assay [4], 102% (inactive); in assay [5], 93.6% (inactive); in assay [6] (setting [9]) it was 92.7%; in assay [6] (setting [10]) it was 93.6%. The Her2 level in assay [2] is 102% (inactive). Moreover, the differential viability (reversal) in assay [6] (H69AR cells + 2 uM doxorubicin) is 0.93% (inactive). Further, the inhibition was -3.87% (inactive) in assay [7] and -2.95% (inactive) in assay [8].

With `COc1ccccc1-c1nnc(SCc2ccccn2)n1C`, the viability in assay [1] is 94%; in assay [3], 94% (inactive); in assay [4] it was 113% (inactive); in assay [5], 80.6% (inactive); in assay [6] (setting [9]), 91.4%; in assay [6] (setting [10]), 80.6%. The Her2 level in assay [2] is 107% (inactive). Besides, the differential viability (reversal) in assay [6] (H69AR cells + 2 uM doxorubicin) is -10.8% (inactive). The values for the inhibition in assay [7] and in assay [8] were 7.53% (inactive) and 9.37% (inactive), respectively.

As to `CCC(C)(C(=O)NC1CCCCC1)N(CC1CCCO1)C(=O)c1ccccn1` (stereo not given), the viability in assay [1] is 82%; in assay [3], 82% (inactive); in assay [4] it was 91.6% (inactive); in assay [5] it was 89% (inactive); in assay [6] (setting [9]), 90.6%; in assay [6] (setting [10]), 89%. In assay [2], the Her2 level is 99% (inactive). Also, the differential viability (reversal) in assay [6] (H69AR cells + 2 uM doxorubicin) was -1.55% (inactive). The results for the inhibition in assay [7] and in assay [8] were -0.26% (inactive) and -1.15% (inactive), respectively.

The values above are taken from PubChem BioAssay.
